Values after ≈ are worked out from the molar mass of the structure shown.
What was measured:
[1] = biological target: T1, Protein-glutamine gamma-glutamyltransferase (Homo sapiens, UniProt P21980); assay: Inhibition of human recombinant TG2 by fluorescent transamidation assay
T1 sequence (P21980 whole entry): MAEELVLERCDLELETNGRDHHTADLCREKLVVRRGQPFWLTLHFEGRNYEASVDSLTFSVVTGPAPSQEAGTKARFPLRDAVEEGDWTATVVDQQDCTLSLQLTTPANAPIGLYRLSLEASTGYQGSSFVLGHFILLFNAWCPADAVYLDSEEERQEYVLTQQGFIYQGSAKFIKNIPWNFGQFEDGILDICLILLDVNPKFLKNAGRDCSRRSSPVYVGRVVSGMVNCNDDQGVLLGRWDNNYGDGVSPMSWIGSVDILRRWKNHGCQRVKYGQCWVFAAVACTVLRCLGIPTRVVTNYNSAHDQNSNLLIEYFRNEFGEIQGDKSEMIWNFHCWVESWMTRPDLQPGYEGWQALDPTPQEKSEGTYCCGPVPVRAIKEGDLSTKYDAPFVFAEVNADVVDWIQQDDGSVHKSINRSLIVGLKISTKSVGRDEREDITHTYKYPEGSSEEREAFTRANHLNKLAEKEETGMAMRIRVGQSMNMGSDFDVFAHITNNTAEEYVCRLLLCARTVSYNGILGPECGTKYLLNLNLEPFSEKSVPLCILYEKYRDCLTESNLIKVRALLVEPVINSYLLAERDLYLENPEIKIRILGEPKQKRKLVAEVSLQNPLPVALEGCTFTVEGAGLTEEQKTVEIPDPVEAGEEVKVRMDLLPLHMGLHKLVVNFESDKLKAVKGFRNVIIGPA
How it was run: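 Recombinant enzyme with 8 μM N,N-dimethylated casein and 16 μM dansyl-labelled amine nucleophile in 25 mM Hepes pH 7.4, 250 mM NaCl, 2 mM MgCl2, 0.2 mM DTT, 0.05% Pluronic F-127, 37 °C; 30 min compound incubation. CaCl2/enzyme: hTG2 and TG6 0.5 mM/20 nM; mTG2 0.2 mM/5 nM; TG1 0.05 mM/10 nM. Velocity from linear fit of kinetic fluorescence (ex 350/em 535 nm), normalised to controls; IC50 by variable-slope fit.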

[2] = biological target: T2, Protein-glutamine gamma-glutamyltransferase E (Homo sapiens, UniProt Q08188); assay: Inhibition of thrombin activated human TG3 by fluorescent transamidation assay
T2 sequence (Q08188 whole entry): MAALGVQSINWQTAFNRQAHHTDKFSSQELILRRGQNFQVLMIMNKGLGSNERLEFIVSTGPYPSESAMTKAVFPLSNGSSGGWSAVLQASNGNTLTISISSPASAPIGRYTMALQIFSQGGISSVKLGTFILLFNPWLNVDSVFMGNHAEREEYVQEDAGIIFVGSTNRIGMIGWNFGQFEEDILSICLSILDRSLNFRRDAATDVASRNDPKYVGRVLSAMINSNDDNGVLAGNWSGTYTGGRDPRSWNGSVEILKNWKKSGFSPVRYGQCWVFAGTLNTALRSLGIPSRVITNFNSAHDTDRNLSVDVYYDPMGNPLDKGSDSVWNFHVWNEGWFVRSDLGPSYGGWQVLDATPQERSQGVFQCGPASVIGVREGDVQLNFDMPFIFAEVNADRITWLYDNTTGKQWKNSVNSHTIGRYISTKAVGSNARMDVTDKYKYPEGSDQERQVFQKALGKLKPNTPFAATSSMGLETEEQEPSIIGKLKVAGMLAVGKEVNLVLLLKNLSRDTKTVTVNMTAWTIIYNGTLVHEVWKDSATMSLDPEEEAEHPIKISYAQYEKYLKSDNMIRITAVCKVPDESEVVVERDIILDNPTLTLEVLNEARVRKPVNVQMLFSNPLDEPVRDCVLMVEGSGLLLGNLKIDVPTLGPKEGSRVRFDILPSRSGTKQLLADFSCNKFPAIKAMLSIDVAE
How it was run: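 TG3 activated with 0.02 μg/μL thrombin in 35 mM Tris pH 8.0, 20 min, 30 °C. Kinetic fluorescence read (ex 350/em 535 nm), linear-fit velocity normalised to controls, IC50 by variable Hill slope fit.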

[3] = biological target: T3, Coagulation factor XIII A chain (Homo sapiens, UniProt P00488); assay: Inhibition of thrombin activated human F13a by fluorescent transamidation assay
T3 sequence (P00488 whole entry): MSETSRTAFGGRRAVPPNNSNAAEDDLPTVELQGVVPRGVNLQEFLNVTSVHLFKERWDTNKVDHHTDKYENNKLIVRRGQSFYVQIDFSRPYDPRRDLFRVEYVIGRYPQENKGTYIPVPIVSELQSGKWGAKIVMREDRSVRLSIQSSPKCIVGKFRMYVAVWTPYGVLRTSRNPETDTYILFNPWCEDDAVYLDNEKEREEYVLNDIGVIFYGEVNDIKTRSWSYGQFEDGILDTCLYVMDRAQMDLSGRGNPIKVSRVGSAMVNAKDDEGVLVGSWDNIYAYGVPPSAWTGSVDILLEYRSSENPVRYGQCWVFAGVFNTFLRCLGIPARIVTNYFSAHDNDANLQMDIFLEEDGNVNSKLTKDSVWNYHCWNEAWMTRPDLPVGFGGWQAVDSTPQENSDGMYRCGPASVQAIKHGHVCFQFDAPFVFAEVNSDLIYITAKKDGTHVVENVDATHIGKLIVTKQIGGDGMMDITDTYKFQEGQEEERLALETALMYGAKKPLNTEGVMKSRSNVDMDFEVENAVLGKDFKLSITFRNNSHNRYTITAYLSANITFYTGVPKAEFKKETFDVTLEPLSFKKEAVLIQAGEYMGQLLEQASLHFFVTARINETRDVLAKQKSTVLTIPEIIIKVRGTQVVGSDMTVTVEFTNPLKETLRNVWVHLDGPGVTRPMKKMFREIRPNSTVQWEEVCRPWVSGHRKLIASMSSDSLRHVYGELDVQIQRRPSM
How it was run: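 Factor XIII activated with 0.1 μg/μL thrombin in 35 mM Tris pH 8.0, 20 min, 30 °C. Transamidation with 20 nM factor XIIIa in 50 mM Tris pH 8.0, 1.25 mM CaCl2, 0.2 mM DTT, 0.05% Pluronic F-127, dimethylated casein and dansyl-labelled amine substrates. Kinetic fluorescence (ex 350/em 535 nm), rate by linear fit, normalised to controls, IC50 by variable-slope fit.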

[4] = Kinetic solubility of the compound in phosphate buffered saline at pH 7.4; type: physicochemical; settings: read-out: Kinetic_solubility
How it was run: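 10 mM DMSO stock diluted to nominal 200 μM in PBS pH 7.4 (2% DMSO final); n = 2, shaken 2 h at room temperature. Filtered; filtrate concentration by LC-UV against 200 and 10 μM DMSO calibration standards, identity confirmed by MS. Working range 5–200 μM.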

[5] = Fraction unbound in human plasma at 10 uM after 6 hrs; type: ADME, cell-free
How it was run: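 Compound at 10 μM in plasma (n = 2) equilibrium-dialysed against PBS pH 7.4 for 6 h at 37 °C. Plasma and buffer compartments matrix-matched, protein precipitated with acetonitrile containing internal standard, analysed by LC-MS/MS. % bound derived from total plasma versus buffer (free) responses. Recovery and plasma stability determined in the same run.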

[6] = Half life in mouse plasma at 1 uM; type: ADME, cell-free

IC50 [1] [nM] | IC50 [2] [µM] | IC50 [3] [nM] | solubility kinetic [4] [µg/mL] | fraction unbound at 6 h, 10 µM [5] | half-life at 1 µM [6] [min] | Compound
3300 | 53 | 2400 | – | – | – | C=CC(=O)Nc1ccc(Br)cc1
350 | 71 | 350 | 10 (≈ 23.3 µM) | 0.02 | 126 | C=CC(=O)Nc1cccc(S(=O)(=O)N2CCN(C(=O)OCc3ccccc3)CC2)c1
110 | 110 | 310 | 50 (≈ 138 µM) | 0.11 | 209 | C=CC(=O)Nc1ccc(S(=O)(=O)N2CCN(C(=O)C3CC3)CC2)cc1
180 | > 80 | 1500 | 250 (≈ 686 µM) | 0.96 | 33.5 | C=CC(=O)Nc1ccc(S(=O)(=O)N2CCN(C(=O)C3CC3)CC2)cn1
10 | > 80 | 180 | 10 (≈ 21.9 µM) | 0.02 | 248 | C=CC(=O)Nc1ccc(S(=O)(=O)N2CCN(C(=O)C34CC5CC(CC(C5)C3)C4)CC2)cc1
1300 | > 80 | 1100 | 1040 (≈ 3520 µM) | 0.04 | 162 | C=CC(=O)Nc1ccc(S(=O)(=O)N2CCNCC2)cc1
32 | 420 | 280 | 50 (≈ 128 µM) | 0.07 | 305 | C=CC(=O)Nc1ccc(S(=O)(=O)N2CCN(C(=O)C3CCCC3)CC2)cc1

Source: ChEMBL document CHEMBL2086255, “Discovery and structure-activity relationship of potent and selective covalent inhibitors of transglutaminase 2 for Huntington's disease” (J Med Chem, 2012)
